In ChEMBL document CHEMBL1149831, “Synthesis of 2-aryl-4-(benzimidazol-2-yl)-1,2-dihydro[1,2,4]triazino-[4,5-a]benzimidazol-1-one derivatives with preferential cytotoxicity against carcinoma cell lines” (Eur J Med Chem, 2008):

Legend:
Type in all cases: functional, cell-based
U-118-MG = test: Cytotoxicity against human U118Mg cells after 72 hrs by MTT assay
Method in brief: (§1)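 Cells grown in DMEM/RPMI 1640 with 5 g/L glucose, 2 mM glutamine, penicillin/streptomycin, 10% fetal calf serum and NaHCO3. Seeded in 96-well plates and left 24 h at 37 °C, 5% CO2 before compound addition. Exposure then ran 72 h, each concentration in duplicate. MTT added for 1-4 h and formazan dissolved overnight in 10% aq. SDS (pH 5.5). OD read at 540 nm, with IC50 taken from dose-response curves.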

CCRF-CEM [1] = test: Cytotoxicity against human CEM-DNR bulk cells after 72 hrs by MTT assay; method in brief: as §1
K562 [2] = test: Cytotoxicity against human K562-Tax cells after 72 hrs by MTT assay; conditions: K562, 72 h; method in brief: as §1
CCRF-CEM [3] = test: Cytotoxicity against human CEM cells after 72 hrs by MTT assay; method in brief: as §1
A549 = test: Cytotoxicity against human A549 cells after 72 hrs by MTT assay; conditions: A549, 72 h; method in brief: as §1
K562 [4] = test: Cytotoxicity against human K562 cells after 72 hrs by MTT assay; conditions: K562, 72 h; method in brief: as §1
HCT-116 [5] = test: Cytotoxicity against human HCT116 cells expressing mutant p53 after 72 hrs by MTT assay; conditions: HCT-116, 72 h; method in brief: as §1
PC-3 = test: Cytotoxicity against human PC3 cells after 72 hrs by MTT assay; conditions: PC-3, 72 h; method in brief: as §1
HCT-116 [6] = test: Cytotoxicity against human HCT116 cells expressing wild type p53 after 72 hrs by MTT assay; conditions: HCT-116, 72 h; method in brief: as §1
HT-29 = test: Cytotoxicity against human HT29 cells after 72 hrs by MTT assay; conditions: HT-29, 72 h; method in brief: as §1
MCF7 = test: Cytotoxicity against human MCF7 cells after 72 hrs by MTT assay; conditions: MCF7, 72 h; method in brief: as §1

SMILES	IC50 (U-118-MG)	IC50 (CCRF-CEM [1])	IC50 (K562 [2])	IC50 (CCRF-CEM [3])	IC50 (A549)	IC50 (K562 [4])	IC50 (HCT-116 [5])	IC50 (PC-3)	IC50 (HCT-116 [6])	IC50 (HT-29)	IC50 (MCF7)
O=c1n(-c2ccccc2)nc(-c2nc3ccccc3[nH]2)c2nc3ccccc3n12	12 µM	45.6 µM	42.7 µM	12.2 µM	11.5 µM	23.5 µM	8.6 µM	13.6 µM	38.1 µM	8 µM	74.8 µM
CCOC(=O)n1c(-c2nn(-c3ccc(C)cc3)c(=O)n3c2nc2ccccc23)nc2ccccc21	147 µM	29.6 µM	53.7 µM	25.5 µM	71 µM	140 µM	44.4 µM	165 µM	46.3 µM	96.2 µM	134 µM
Clc1ccc(NN=C(c2nc3ccccc3[nH]2)c2nc3ccccc3[nH]2)cc1	250 µM	112 µM	159 µM	42.5 µM	2.8 µM	200 µM	16.8 µM	250 µM	201 µM	114 µM	140 µM
c1ccc(NN=C(c2nc3ccccc3[nH]2)c2nc3ccccc3[nH]2)cc1	160 µM	27.9 µM	144 µM	13 µM	3.8 µM	114 µM	17.6 µM	248 µM	162 µM	81.9 µM	83.2 µM
O=c1n(-c2ccc([N+](=O)[O-])cc2)nc(-c2nc3ccccc3[nH]2)c2nc3ccccc3n12	250 µM	190 µM	250 µM	103 µM	2.2 µM	210 µM	250 µM	250 µM	250 µM	248 µM	250 µM
COc1ccc(-n2nc(-c3nc4ccccc4[nH]3)c3nc4ccccc4n3c2=O)cc1	10 µM	35.4 µM	7.5 µM	3.5 µM	8.7 µM	8.7 µM	3.6 µM	24.6 µM	6.9 µM	6 µM	10.7 µM
Cc1ccc(NN=C(c2nc3ccccc3[nH]2)c2nc3ccccc3[nH]2)cc1	250 µM	87.6 µM	239 µM	26.5 µM	0.6 µM	160 µM	10.5 µM	250 µM	195 µM	95.9 µM	95.8 µM
Cc1ccc(-n2nc(-c3nc4ccccc4[nH]3)c3nc4ccccc4n3c2=O)cc1	17.9 µM	61.2 µM	20.9 µM	18.5 µM	14.7 µM	18.3 µM	7.6 µM	40.8 µM	7.8 µM	15.2 µM	34.1 µM
CCOC(=O)n1c(-c2nn(-c3ccc(Cl)cc3)c(=O)n3c2nc2ccccc23)nc2ccccc21	12.4 µM	111 µM	7.9 µM	31.8 µM	4 µM	14.1 µM	6.4 µM	150 µM	7.7 µM	29.7 µM	21.3 µM
COc1ccc(NN=C(c2nc3ccccc3[nH]2)c2nc3ccccc3[nH]2)cc1	250 µM	96.7 µM	235 µM	10.9 µM	0.5 µM	116 µM	66.5 µM	250 µM	35.7 µM	114 µM	215 µM
O=[N+]([O-])c1ccc(NN=C(c2nc3ccccc3[nH]2)c2nc3ccccc3[nH]2)cc1	250 µM	140 µM	101 µM	58.4 µM	0.7 µM	190 µM	4.7 µM	218 µM	11.7 µM	17.7 µM	94.8 µM
O=c1n(-c2ccc(Cl)cc2)nc(-c2nc3ccccc3[nH]2)c2nc3ccccc3n12	247 µM	51.2 µM	167 µM	83.6 µM	1.2 µM	134 µM	2.3 µM	242 µM	73.9 µM	88.6 µM	140 µM
CCOC(=O)n1c(-c2nn(-c3ccc(OC)cc3)c(=O)n3c2nc2ccccc23)nc2ccccc21	54.3 µM	111 µM	7.8 µM	31.8 µM	44.4 µM	14 µM	46.3 µM	145 µM	42.8 µM	38.7 µM	51.6 µM
CCOC(=O)n1c(-c2nn(-c3ccc([N+](=O)[O-])cc3)c(=O)n3c2nc2ccccc23)nc2ccccc21	6.2 µM	224 µM	196 µM	155 µM	4.4 µM	166 µM	5.4 µM	125 µM	70.7 µM	21.9 µM	144 µM
CCOC(=O)n1c(-c2nn(-c3ccccc3)c(=O)n3c2nc2ccccc23)nc2ccccc21	17.7 µM	18.4 µM	42.2 µM	58.6 µM	18 µM	69.4 µM	10.8 µM	37.5 µM	11.4 µM	15.2 µM	35.1 µM
